Experimental data published in ChEMBL document CHEMBL5724801, “EUbOPEN Chemogenomics Library - Multiplex” (2024).
Values joined by “and” are separate entries in the source; they are usually repeats but may differ in a detail not shown here. Equal entries are not always repeated.

Test system: Fibroblast
Test: Multiplex assay against human fibroblast
Type: toxicity, cell-based
How it was run: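 Imaging took place on a CQ1 microscope at 37°C and 5% CO2 once compound had been added to live cells stained at seeding with Hoechst33342, BioTracker Green Microtubule Cytoskeleton Dye, MitoTracker Red and Annexin V Alexa Fluor 680. CellPathfinder machine-learning gating classed cells as Hoechst high-intensity objects or normal cells, classed normal cells as having healthy, pyknosed or fragmented nuclei, and classed pyknosed cells as mitotic or apoptotic. Tubulin, mitochondrial-mass and membrane-permeability phenotypes are per cents of the healthy-nucleus cells.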

[1] = 12 h, 1 µM, compound concentration 1 uM
[2] = 12 h, 10 µM, compound concentration 10 uM
[3] = 24 h, 1 µM, compound concentration 1 uM
[4] = 24 h, 10 µM, compound concentration 10 uM
[5] = 48 h, 1 µM, compound concentration 1 uM
[6] = 48 h, 10 µM, compound concentration 10 uM

## O=C(NCC(=O)N1CC[C@H](N[C@H]2CC[C@@](O)(c3ccc(-c4ncccn4)cn3)CC2)C1)c1cccc(C(F)(F)F)c1 [PF-4136309]
[1]
  Population Apoptotic (%): 53% and 22%
  Population Fragmented Nuclei (%): 13% and 25%
  Population Healthy Nuclei (%): 63% and 52%
  Population Hoechst High Intensity Objects (%): 2% and 5%
  Population Mitochondria Different-Phenotype (%): 4% and 7%
  Population Mitotic Cells (%): 46% and 77%
  Population Normal (%): 97% and 94%
  Population Pyknosed Nuclei (%): 23% and 21%
  Population Tubulin-Different-Phenotype (%): 28% and 60%
  Total Cell Count: 142 and 152
[2]
  Population Apoptotic (%): 60% and 25%
  Population Fragmented Nuclei (%): 18% and 24%
  Population Healthy Nuclei (%): 69% and 52%
  Population Hoechst High Intensity Objects (%): 2% and 5%
  Population Membrane Permeable-Phenotype (%): 0% and 4%
  Population Mitochondria Different-Phenotype (%): 11% and 6%
  Population Mitotic Cells (%): 40% and 75%
  Population Normal (%): 97% and 94%
  Population Pyknosed Nuclei (%): 12% and 23%
  Population Tubulin-Different-Phenotype (%): 46% and 44%
  Total Cell Count: 210 and 128
[3]
  Population Apoptotic (%): 61% and 45%
  Population Fragmented Nuclei (%): 14% and 33%
  Population Healthy Nuclei (%): 60% and 52%
  Population Hoechst High Intensity Objects (%): 2% and 4%
  Population Mitochondria Different-Phenotype (%): 4% and 1%
  Population Mitotic Cells (%): 38% and 55%
  Population Normal (%): 97% and 95%
  Population Pyknosed Nuclei (%): 25% and 14%
  Population Tubulin-Different-Phenotype (%): 32% and 52%
  Total Cell Count: 139 and 148
[4]
  Population Apoptotic (%): 36% and 30%
  Population Fragmented Nuclei (%): 15% and 29%
  Population Healthy Nuclei (%): 72% and 48%
  Population Hoechst High Intensity Objects (%): 3% and 2%
  Population Membrane Permeable-Phenotype (%): 0% and 6%
  Population Mitochondria Different-Phenotype (%): 10% and 4%
  Population Mitotic Cells (%): 63% and 70%
  Population Normal (%): 96% and 97%
  Population Pyknosed Nuclei (%): 11% and 22%
  Population Tubulin-Different-Phenotype (%): 34% and 52%
  Total Cell Count: 203 and 139
[5]
  Population Apoptotic (%): 58% and 50%
  Population Fragmented Nuclei (%): 26% and 36%
  Population Healthy Nuclei (%): 49%
  Population Hoechst High Intensity Objects (%): 2% and 4%
  Population Membrane Permeable-Phenotype (%): 2% and 7%
  Population Mitochondria Different-Phenotype (%): 2% and 4%
  Population Mitotic Cells (%): 41% and 50%
  Population Normal (%): 97% and 95%
  Population Pyknosed Nuclei (%): 24% and 13%
  Population Tubulin-Different-Phenotype (%): 27% and 46%
  Total Cell Count: 149 and 137
[6]
  Population Apoptotic (%): 47% and 63%
  Population Fragmented Nuclei (%): 18% and 31%
  Population Healthy Nuclei (%): 72% and 52%
  Population Hoechst High Intensity Objects (%): 6%
  Population Membrane Permeable-Phenotype (%): 0% and 6%
  Population Mitochondria Different-Phenotype (%): 15% and 6%
  Population Mitotic Cells (%): 52% and 36%
  Population Normal (%): 93%
  Population Pyknosed Nuclei (%): 9% and 15%
  Population Tubulin-Different-Phenotype (%): 47% and 54%
  Total Cell Count: 195 and 129

## COc1ccc2c(c1OCc1ccccc1)C[C@@H](C(=O)O)N(C(=O)C(c1ccccc1)c1ccccc1)C2 [OLODANRIGAN]
[1]
  Population Apoptotic (%): 46% and 38%
  Population Fragmented Nuclei (%): 17% and 21%
  Population Healthy Nuclei (%): 63% and 50%
  Population Hoechst High Intensity Objects (%): 7% and 1%
  Population Membrane Permeable-Phenotype (%): 1% and 9%
  Population Mitochondria Different-Phenotype (%): 2% and 5%
  Population Mitotic Cells (%): 53% and 61%
  Population Normal (%): 92% and 98%
  Population Pyknosed Nuclei (%): 19% and 27%
  Population Tubulin-Different-Phenotype (%): 29% and 57%
  Total Cell Count: 157 and 154
[2]
  Population Apoptotic (%): 31% and 34%
  Population Fragmented Nuclei (%): 11% and 18%
  Population Healthy Nuclei (%): 65% and 54%
  Population Hoechst High Intensity Objects (%): 0% and 5%
  Population Membrane Permeable-Phenotype (%): 1% and 6%
  Population Mitochondria Different-Phenotype (%): 7%
  Population Mitotic Cells (%): 68% and 65%
  Population Normal (%): 99% and 94%
  Population Pyknosed Nuclei (%): 23% and 26%
  Population Tubulin-Different-Phenotype (%): 28% and 46%
  Total Cell Count: 140 and 162
[3]
  Population Apoptotic (%): 65% and 38%
  Population Fragmented Nuclei (%): 18% and 21%
  Population Healthy Nuclei (%): 66% and 53%
  Population Hoechst High Intensity Objects (%): 6% and 2%
  Population Membrane Permeable-Phenotype (%): 0% and 9%
  Population Mitochondria Different-Phenotype (%): 1% and 7%
  Population Mitotic Cells (%): 34% and 61%
  Population Normal (%): 93% and 97%
  Population Pyknosed Nuclei (%): 15% and 25%
  Population Tubulin-Different-Phenotype (%): 26% and 46%
  Total Cell Count: 159 and 146
[4]
  Population Apoptotic (%): 53% and 58%
  Population Fragmented Nuclei (%): 10% and 17%
  Population Healthy Nuclei (%): 68% and 62%
  Population Hoechst High Intensity Objects (%): 2% and 3%
  Population Membrane Permeable-Phenotype (%): 1% and 4%
  Population Mitochondria Different-Phenotype (%): 3% and 4%
  Population Mitotic Cells (%): 46% and 41%
  Population Normal (%): 97% and 96%
  Population Pyknosed Nuclei (%): 21% and 19%
  Population Tubulin-Different-Phenotype (%): 21% and 50%
  Total Cell Count: 136 and 153
[5]
  Population Apoptotic (%): 42% and 41%
  Population Fragmented Nuclei (%): 27% and 31%
  Population Healthy Nuclei (%): 58% and 52%
  Population Hoechst High Intensity Objects (%): 3% and 1%
  Population Membrane Permeable-Phenotype (%): 0% and 1%
  Population Mitochondria Different-Phenotype (%): 2% and 4%
  Population Mitotic Cells (%): 57% and 58%
  Population Normal (%): 96% and 98%
  Population Pyknosed Nuclei (%): 14% and 15%
  Population Tubulin-Different-Phenotype (%): 20% and 40%
  Total Cell Count: 154 and 156
[6]
  Population Apoptotic (%): 57% and 61%
  Population Fragmented Nuclei (%): 15% and 29%
  Population Healthy Nuclei (%): 69% and 58%
  Population Hoechst High Intensity Objects (%): 5% and 7%
  Population Membrane Permeable-Phenotype (%): 1% and 3%
  Population Mitochondria Different-Phenotype (%): 5%
  Population Mitotic Cells (%): 42% and 38%
  Population Normal (%): 94% and 92%
  Population Pyknosed Nuclei (%): 15% and 12%
  Population Tubulin-Different-Phenotype (%): 27% and 45%
  Total Cell Count: 146 and 163
